Laboratory results taken from ChEMBL document CHEMBL4842319, “Synthesis of alkynylated 1,2,4-oxadiazole/1,2,3-1H-triazole glycoconjugates: Discovering new compounds for use in chemotherapy against lung carcinoma and Mycobacterium tuberculosis” (Eur J Med Chem, 2021).
Values after ≈ are worked out from the molar mass of the structure shown.

What was measured:
[1] = tested on: Mycobacterium tuberculosis; experiment: Antimycobacterial activity against Mycobacterium tuberculosis H37Rv ATCC 27294 assessed as inhibition of bacterial growth incubated for 9 days by resazurin microtiter assay; format: functional; settings: H37Rv ATCC 27294, 216 h, time 9 day
How it was run: (§1)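 REMA broth microdilution in 7H9-S medium, run in duplicate. Test compounds were serially two-fold diluted on the plate from 64 to 0.5 µg/mL. Inoculum taken from fresh Löwenstein-Jensen culture, adjusted to McFarland no. 1 and diluted 1:20. Plates were sealed and incubated at 37 °C in normal atmosphere for 9 days, then resazurin was added. Rifampicin and ethambutol served as standards. MIC reported in µg/mL.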

[2] = Cytotoxicity against mouse RAW264.7 cells assessed as reduction in cell viability incubated for 48 hrs by MTT assay; format: cell-based
How it was run: (§2)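 RAW 264.7 macrophages and HepG2 cells were cultured in DMEM at 37 °C, 5% CO2. For the assay, 10⁵ cells/well were preincubated for 24 h, then exposed to compounds at […] for 48 h, in duplicate. MTT (5 mg/mL in PBS) was added for 2 h and absorbance read at 570 nm. Untreated wells served as the negative control. CC50 obtained by regression analysis.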

[3] = Cytotoxicity against human HepG2 cells assessed as reduction in cell viability incubated for 48 hrs by MTT assay; format: cell-based; how it was run: as §2
[4] = tested on: Mycobacterium tuberculosis; experiment: Antimycobacterial activity against Mycobacterium tuberculosis H37Ra ATCC 25177 assessed as inhibition of bacterial growth incubated for 9 days by resazurin microtiter assay; format: functional; settings: H37Ra ATCC 25177, 216 h, time 9 day; how it was run: as §1
[5] = Selectivity index, ratio of CC50 for human HepG2 cells to MIC for antimycobacterial activity against Mycobacterium tuberculosis H37Rv ATCC 27294; format: toxicity; settings: read-out: Selectivity Index
[6] = Cytotoxicity against African green monkey Vero cells assessed as reduction in cell viability measured after 5 days by MTT assay; format: cell-based; settings: chlorocebus sabaeus, time 5 day
How it was run: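 Vero cells in DMEM with 10% inactivated FBS, plated at 1×10⁴ cells/well 24 h before treatment. Compounds were applied at 800, 400, 200, 100 and 50 µM, with at most 0.8% DMSO, for 5 days at 37 °C. MTT (1 mg/mL) was added for 4 h, formazan solubilised in DMSO and OD570 read. CC50 is the concentration giving a 50% reduction in absorbance.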

[7] = Selectivity index, ratio of CC50 for mouse RAW264.7 cells to MIC for antimycobacterial activity against Mycobacterium tuberculosis H37Rv ATCC 27294; format: toxicity; settings: read-out: Selectivity Index
[8] = Cytotoxicity against human AGP01 cells assessed as inhibition of cell proliferation at 25 uM incubated for 72 hrs by MTT assay relative to control; format: functional; design: scale not given: the % may be the effect or the level left
How it was run: (§3)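 Tumor lines from NCI. PC-3, HCT-116 and NCIH-460 were grown in RPMI 1640; SKMEL-103 and AGP-01 in DMEM; all with 10% FBS at 37 °C, 5% CO2. Seeding was 0.3×10⁶ cells/mL for SKMEL-103 and AGP-01, 0.1×10⁶ for PC-3 and NCIH-460, and 0.7×10⁵ for HCT-116. Cells were exposed to compound at 25 µM for 72 h. Cells were centrifuged, 1% MTT added for 3 h, formazan dissolved in DMSO and read at 570 nm.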

PC-3 = experiment: Cytotoxicity against human PC-3 cells assessed as inhibition of cell proliferation at 25 uM incubated for 72 hrs by MTT assay relative to control; format: functional; design: scale not given: the % may be the effect or the level left; how it was run: as §3
NCI-H460 [9] = experiment: Cytotoxicity against human NCI-H460 cells assessed as inhibition of cell proliferation at 25 uM incubated for 72 hrs by MTT assay relative to control; format: functional; design: scale not given: the % may be the effect or the level left; how it was run: as §3
SK-MEL-103 = experiment: Cytotoxicity against human SK-MEL-103 cells assessed as inhibition of cell proliferation at 25 uM incubated for 72 hrs by MTT assay relative to control; format: functional; design: scale not given: the % may be the effect or the level left; how it was run: as §3
HCT-116 = experiment: Cytotoxicity against human HCT-116 cells assessed as inhibition of cell proliferation at 25 uM incubated for 72 hrs by MTT assay relative to control; format: functional; design: scale not given: the % may be the effect or the level left; how it was run: as §3
NCI-H460 [10] = experiment: Antiproliferative activity against human NCI-H460 cells assessed as inhibition of cell growth incubated for 72 hrs by MTT assay; format: functional, cell-based; settings: NCI-H460, 72 h
How it was run: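 NCIH-460 cells in RPMI 1640 with 10% FBS at 0.1×10⁶ cells/mL, treated for 72 h at 37 °C, 5% CO2. MTT read-out: 1% MTT for 3 h, formazan dissolved in DMSO, absorbance at 570 nm. IC50 derived from absorbances by nonlinear regression.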

Structure (SMILES) | MIC [1] | CC50 at 48 h [2] | CC50 at 48 h [3] | MIC [4] | selectivity ratio [5] | CC50 at 120 h [6] | selectivity ratio [7] | Activity [8] | Activity (PC-3) | Activity (NCI-H460 [9]) | Activity (SK-MEL-103) | Activity (HCT-116) | IC50 (NCI-H460 [10])
CC(=O)OC[C@H]1O[C@H](OC[C@@H](Cn2cc(CN(c3nc(-c4ccc(C(F)(F)F)cc4)no3)C3CCCCC3)nn2)OC(C)=O)C=C[C@@H]1OC(C)=O | ≥ 64 µg/mL | 64.1 µg/mL (≈ 89 µM) | 81.4 µg/mL (≈ 113 µM) | ≥ 64 µg/mL | 1.67 | 706 µM | < 1 |  |  |  |  |  | 
C#CCN(c1nc(-c2cccc(Br)c2)no1)C1CCCCC1 | 32 µg/mL (≈ 88.8 µM) | 31.8 µg/mL (≈ 88.2 µM) | 53.5 µg/mL (≈ 148 µM) | ≥ 64 µg/mL | 1.67 |  | 0.9 | 69.1% | 58.6% | 17.9% | 39.4% | 65.6% | 
C#Cc1ccc(-c2noc(NC3CCCCC3)n2)cc1 | 32 µg/mL (≈ 120 µM) | 19.8 µg/mL (≈ 74.1 µM) | 54.2 µg/mL (≈ 203 µM) | 32 µg/mL (≈ 120 µM) | 1.69 |  | 0.62 | 44.4% | 46% | 34% | 40.1% | 60.7% | 
CC(=O)OC[C@H]1O[C@H](OC[C@@H](Cn2cc(CN(c3nc(-c4ccc([N+](=O)[O-])cc4)no3)C3CCCCC3)nn2)OC(C)=O)C=C[C@@H]1OC(C)=O | ≥ 64 µg/mL |  | > 200 µg/mL | ≥ 64 µg/mL |  |  | 1.25 | 47.6% | 28.8% | 36.3% | 30.6% | 39.1% | 
CC(=O)OC[C@H]1O[C@H](OC[C@@H](Cn2cc(CN(c3nc(-c4cccc(C)c4)no3)C3CCCCC3)nn2)OC(C)=O)C=C[C@@H]1OC(C)=O | ≥ 64 µg/mL | 46.4 µg/mL (≈ 69.6 µM) | 39.2 µg/mL (≈ 58.8 µM) | ≥ 64 µg/mL | < 0.61 |  | < 0.72 | 38.9% | 9.2% | 26.1% | 69% | 69.5% | 
CC(=O)OC[C@H]1O[C@H](OC[C@@H](Cn2cc(CN(c3nc(-c4ccc(C)cc4)no3)C3CCCCC3)nn2)OC(C)=O)C=C[C@@H]1OC(C)=O | 16 µg/mL (≈ 24 µM) | 45.3 µg/mL (≈ 68 µM) | 36.8 µg/mL (≈ 55.2 µM) | 8 µg/mL (≈ 12 µM) | 2.3 | 498 µM | 2.83 |  |  |  |  |  | 
C#CCN(c1nc(-c2cccc(C)c2)no1)C1CCCCC1 | 32 µg/mL (≈ 108 µM) | 25.9 µg/mL (≈ 87.6 µM) | 44.4 µg/mL (≈ 150 µM) | ≥ 64 µg/mL | 1.38 |  | 0.8 | 94.5% | 29.4% | 40.2% | 87.7% | 86.5% | 
C#CCN(c1nc(-c2ccc(OC)cc2)no1)C1CCCCC1 | 64 µg/mL (≈ 206 µM) | 28 µg/mL (≈ 89.8 µM) | 72.5 µg/mL (≈ 233 µM) | ≥ 64 µg/mL | 1.13 |  | 0.46 | 57.3% | 23.7% | 69.1% | 37.3% | 40.7% | 1 µg/mL (≈ 3.21 µM)
C#CCN(c1nc(-c2ccccc2)no1)C1CCCCC1 | ≥ 64 µg/mL | 32.1 µg/mL (≈ 114 µM) | 109 µg/mL (≈ 386 µM) | ≥ 64 µg/mL | < 1.69 |  | < 0.5 | 47% | 23.7% | 22.6% | 28.6% |  | 
C#CCN(c1nc(-c2ccc(F)cc2)no1)C1CCCCC1 | 64 µg/mL (≈ 214 µM) | 20.9 µg/mL (≈ 69.9 µM) | 41.1 µg/mL (≈ 137 µM) | 64 µg/mL (≈ 214 µM) | 0.64 |  | 0.32 | 50.4% | 25.4% | 50.5% | 47.3% | 44.9% | 1.16 µg/mL (≈ 3.88 µM)
CC(=O)OC[C@H]1O[C@H](OC[C@@H](Cn2cc(CN(c3nc(-c4ccc(F)cc4)no3)C3CCCCC3)nn2)OC(C)=O)C=C[C@@H]1OC(C)=O | ≥ 64 µg/mL | 31.5 µg/mL (≈ 46.9 µM) | 28.8 µg/mL (≈ 42.9 µM) | ≥ 64 µg/mL | < 0.45 |  | < 0.49 | 69.4% | 7.1% | 17.7% | 20.7% | 44.9% | 
C#CCN(c1nc(-c2cccc([N+](=O)[O-])c2)no1)C1CCCCC1 | ≥ 64 µg/mL | 34.2 µg/mL (≈ 105 µM) | 45.5 µg/mL (≈ 139 µM) | ≥ 64 µg/mL | < 0.71 |  | < 0.53 | 46% | 7.2% | 5.8% | 44.4% | 24.8% | 
C#CCOc1ccc(-c2noc(NC3CCCCC3)n2)cc1 | 32 µg/mL (≈ 108 µM) | 38.3 µg/mL (≈ 129 µM) | 119 µg/mL (≈ 399 µM) | 32 µg/mL (≈ 108 µM) | 3.7 |  | 1.29 | 2.6% | 64.2% | 75.7% | 62.8% | 43.3% | 5.3 µg/mL (≈ 17.8 µM)
CC(=O)OC[C@H]1O[C@H](OC[C@@H](Cn2cc(CN(c3nc(-c4ccccc4)no3)C3CCCCC3)nn2)OC(C)=O)C=C[C@@H]1OC(C)=O | 16 µg/mL (≈ 24.5 µM) | 28.6 µg/mL (≈ 43.8 µM) | 19.9 µg/mL (≈ 30.5 µM) | 16 µg/mL (≈ 24.5 µM) | 1.24 | 607 µM | 1.78 |  |  |  |  |  | 
COc1cccc2c1C(=O)c1c(O)c3c(c(O)c1C2=O)C[C@@](O)(C(=O)CO)C[C@@H]3O[C@H]1C[C@H](N)[C@H](O)[C@H](C)O1 [DOXORUBICIN] |  |  |  |  |  |  |  |  |  |  |  |  | 0.08 µg/mL (≈ 0.147 µM)
